Screens: PubChem, Johns Hopkins Ion Channel Center
A selection: hits, their analogues and other compounds. The true share with any hit is near 3.5%.
MrgX1 antagonist: blocks BAM8-22 activation of human MrgX1 receptor | hit rate 1.3% among 310,000 | Q96LB2 | B-score at 10 µM | MRGX1-HEK293 calcium flux, Fluo-4, BAM8-22 antagonism; hits give low values;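 active means calcium-response B-score plate-corrected more than 3 library SD below zero, starting fluorescence within 5 deviations, no agonist response on first addition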;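 further: peak minus trough fluorescence over baseline after final BAM8-22 challenge near maximal dose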
Target sequence (Q96LB2 whole entry, looked up): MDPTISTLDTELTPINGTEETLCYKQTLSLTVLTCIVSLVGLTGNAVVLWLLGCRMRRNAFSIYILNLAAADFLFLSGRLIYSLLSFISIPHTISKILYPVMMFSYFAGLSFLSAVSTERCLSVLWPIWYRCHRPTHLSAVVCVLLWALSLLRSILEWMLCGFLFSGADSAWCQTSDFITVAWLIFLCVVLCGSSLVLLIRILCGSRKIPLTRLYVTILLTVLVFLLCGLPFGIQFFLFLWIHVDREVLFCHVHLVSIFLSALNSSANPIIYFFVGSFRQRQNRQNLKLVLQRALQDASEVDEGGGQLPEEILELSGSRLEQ
MrgX1 ag: activates human MrgX1 receptor signaling; hit rate 0.44% among 310,000; MrgX1-HEK293 cells, Fluo-4 calcium fluorescence, agonist mode; hits give high values; B-score at 10 µM;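 active means calcium response B-score plate-corrected fluorescence ratio at least 3 library SD, with starting fluorescence B-score inside 5 SD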
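Material: MrgX1-expressing HEK293 cells / Dosing: compound as first of three additions / Incubation: overnight seeding, then 1 h dark dye loading / Signal: Fluo-4 NW calcium fluorescence / Evaluation: B-scored fluorescence response ratio / Benchmarks: positive and negative control wells on each plate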
MrgX1 PAM: allosterically activates human MrgX1 receptor signaling. MrgX1-HEK293, Fluo-4 calcium flux, FDSS; hits give high values. B-score at 10 µM. hit rate 0.63% among 310,000;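 active means plate-corrected calcium response at least 3 library SD above typical, normal starting fluorescence, not activating the receptor alone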;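 further: compound read alongside a low EC10 to EC30 dose of BAM8-22 agonist; peak minus trough fluorescence over baseline measured at the second addition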
RGS4 act: potentiators or activators of RGS4 | AID 463111 | hit rate 0.92% among 310,000 | HEK293 M3R/inducible RGS4, carbachol calcium flux Fluo4; hits give low values | B-score at 10 µM;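 active means B-score of the integrated calcium signal more than 4 SD below the library mean, with starting fluorescence not abnormally high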;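 further: negative B-score means reduced calcium response which marks RGS4 activation or potentiation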
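Material: Inducible-RGS4 HEK293 cells carrying M3 receptor; also added: carbachol at ECmax as muscarinic agonist stimulus; incubation: compound preincubation 20 min at room temperature before agonist; signal: Fluo4-AM (2 µM) calcium-flux fluorescence, kinetic read; measure: integrated calcium ratio converted to B score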
RGS4 inh: human RGS4 inhibition | P49798 | HEK293 M3R/RGS4 inducible, Fluo-4 calcium flux; hits give high values; triggered by carbachol at its EC20 | B-score at 10 µM | hit rate 0.45% among 310,000;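 active means B-score, a plate-corrected calcium signal, over three deviations above library mean, with baseline fluorescence within five deviations of library mean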;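 further: RGS4 expression induced by doxycycline in cells with stable M3 receptor; B-score is computed from the integrated fluorescence ratio over baseline after carbachol; higher B-score means a larger calcium signal and so more RGS4 inhibition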
Target sequence (P49798 whole entry, looked up): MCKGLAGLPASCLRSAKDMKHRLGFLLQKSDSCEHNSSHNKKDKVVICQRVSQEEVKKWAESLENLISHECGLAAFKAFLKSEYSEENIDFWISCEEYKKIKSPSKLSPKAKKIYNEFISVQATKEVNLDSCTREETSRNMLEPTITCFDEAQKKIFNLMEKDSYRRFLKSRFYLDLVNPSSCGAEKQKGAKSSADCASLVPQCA
RGS4 block valid: RGS4 inhibitor validation. shares compounds with RGS4 inh. HEK293 M3R/RGS4, carbachol calcium Fluo-4 fluorescence; carbachol added at its EC20; 0 = buffer wells, 100 = carbachol control. calcium response, % at 10 µM. hit rate 65% among 1,700. AID 492999;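 active means duplicate-averaged calcium response above the buffer-only control mean plus 5 SD of those controls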;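 further: integrated fluorescence ratio F max minus min over baseline F0; higher response in RGS4-induced cells means RGS4 inhibition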
RGS4 uninduced: checks RGS4 inhibitor effects in non-induced HEK293 M3R cells | activity (percent), % at 10 µM | carbachol calcium Fluo-4; submaximal (EC20) carbachol stimulus; buffer wells 0%, carbachol control wells 100% | hit rate 20% among 1,900 | shares compounds with RGS4 inh; call rule not given here;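 further: RGS4 induction absent so cells express M3R without RGS4; higher means more calcium signal and flags a non-specific hit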
RGS4 inh ctr2: second RGS4 inhibitor counter-screen in uninduced cells lacking carbachol. shares compounds with RGS4 inh. HEK293 M3R/RGS4 non-induced, Fluo-4 calcium, no carbachol; normalised: buffer wells 0%, carbachol wells 100%. calcium response (agonist-mode artifact), % at 10 µM. hit rate 22% among 1,900. AID 493001;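 active means duplicate-averaged calcium rise in uninduced cells above buffer wells' mean plus 5 SD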
Active calls of the source: *; i = inactive; . = no result shown.

SMILES	MrgX1 antagonist	MrgX1 ag	MrgX1 PAM	RGS4 act	RGS4 inh	RGS4 block valid	RGS4 uninduced	RGS4 inh ctr2
CCn1c2ccccc2c2cc(C3C(C#N)=C(N)Oc4n[nH]c(COC)c43)ccc21 (centres undefined)	i	i	i	i	25*	39%*	34%*	i
Cc1[nH]c2ccccc2c1C(=O)C(=O)N1CCN(c2ccccc2F)CC1	i	i	i	i	i	.	.	.
N#CC1=C(N)C(C#N)(C#N)C2(C(=O)Nc3ccccc32)C2CCCC=C12 (centres undefined)	i	i	i	i	5.4*	24%*	31%*	i
Cc1ccc(S(=O)(=O)N2[C@@H](c3ccc(Cl)cc3)C(C(=O)O)=CC[C@H]2c2cccc(C)c2)cc1	i	i	i	.	.	.	.	.
Cc1ccc(N)c(C(O)(C(F)(F)F)C(F)(F)F)c1	i	i	i	i	i	.	.	.
Cc1noc(NS(=O)(=O)c2ccc(NC(=O)c3nn(-c4ccccc4)ccc3=O)cc2)c1C	i	i	i	i	i	i	i	i
Cc1[nH]n(-c2ccccc2)c(=O)c1C(C[N+](=O)[O-])c1ccc(F)cc1 (centres undefined)	i	i	i	i	i	.	i	7.5%*
Cc1nn(C(C)C(=O)NCCc2cccs2)c(=O)c2nn(-c3ccccc3)c(C)c12 (centres undefined)	i	i	i	i	i	.	.	.
FC(F)(F)c1cccc(-c2nn[nH]n2)c1	i	i	i	i	4.8*	i	i	i
C/C(N)=C(/C#N)C(=O)CSc1nc(-c2ccccc2)c(-c2ccccc2)o1	i	i	i	i	i	.	.	.
COc1ccc(/C=C\C(=O)c2c(O)ccc3c(C)cc(=O)oc23)cc1	i	i	i	i	i	.	i	i
COc1ccc(S(=O)(=O)NCC(c2ccco2)N2CCc3ccccc32)cc1 (centres undefined)	i	i	i	i	i	.	.	.
CCOC(=O)C1CCN(C(=O)CNC(=O)c2nn(-c3ccc(OC)cc3)c(=O)c3ccccc23)CC1	i	i	i	i	i	.	.	.
Nc1c(C(=O)O)cnc2c(-c3ccc(Cl)cc3)cnn12	i	i	i	i	7.7*	24%*	31%*	i
O=C1N/C(=C/c2ccc(N3CCOCC3)o2)C(=O)N1c1ccccc1	i	i	i	.	.	.	.	.
Fc1ccc(-c2csc(Nc3ccccn3)n2)cc1	i	i	i	i	i	i	i	i
Cc1ccc(C(C[N+](=O)[O-])c2c(C)[nH]n(-c3ccccc3)c2=O)cc1 (centres undefined)	i	36*	i	i	6.7*	7.0%*	32%*	17%*
CCn1c2ccccc2c2cc(NC(=O)CSc3nnc(-c4ccc(OC)c(OC)c4)n3N)ccc21	i	i	i	i	i	i	i	i
Cn1c(=O)c(=O)n(C)c2cc(S(=O)(=O)N3CCCC3C(=O)Nc3ccc(F)cc3)ccc21 (centres undefined)	i	i	i	i	i	.	.	.
Cc1ccccc1S(=O)(=O)Cc1ccc(C(=O)NC2CCCCC2)o1	i	i	i	i	i	.	.	.
CC(=O)/C=C/n1c(=S)oc2ccccc21	i	i	i	i	10*	21%*	i	7.0%*
CCN1CCN(c2oc(COc3ccc(Cl)cc3)nc2C#N)CC1	i	i	i	i	i	.	.	.
CCn1c(=O)c([N+](=O)[O-])c(Cl)c2ccccc21	i	i	10*	i	6.6*	8.5%*	i	9.5%*
COc1cccc(Sc2cc(N3CCOCC3)nc(-c3ccccc3)n2)c1	i	i	i	i	8.8*	34%*	i	i
O=C(CSc1ncnc2c1nnn2Cc1ccccc1F)NCC1CCCO1 (centres undefined)	i	i	i	i	i	.	.	.
SMILES	MrgX1 antagonist	MrgX1 ag	MrgX1 PAM	RGS4 act	RGS4 inh	RGS4 block valid	RGS4 uninduced	RGS4 inh ctr2
C(=N\Nc1nc(-c2ccccc2)cs1)/c1cccnc1	i	i	i	i	i	i	i	i
CCn1c(SCC(=O)N2CCN(C(=O)c3ccco3)CC2)nnc1C(C)C	i	i	i	i	i	.	.	.
COc1ccc(/C=C(\NC(=O)c2ccccc2)C(=O)NCc2cccnc2)cc1	i	i	i	i	i	i	i	i
O=C1NC(c2ccccc2)=C(c2nc3ccccc3s2)C(c2ccccc2)N1 (centres undefined)	i	i	i	i	i	.	30%*	26%*
Cc1ccc(N2C(=O)[C@@H]3C(C(=O)C(c4ccccc4)c4ccccc4)=NN[C@@H]3C2=O)cc1	i	i	i	i	7.2*	29%*	102%*	i
CC(=O)c1ccc(-n2c(=O)[nH]c(=O)c3c(N)c(C(=O)c4ccc(Cl)cc4)sc32)cc1	i	i	i	i	i	.	i	i
CCCCCCOc1ccc(N2C(=O)CC(S/C(N)=N/N=C(\C)c3cccs3)C2=O)cc1 (centres undefined)	i	i	i	i	7.5*	i	i	i
CC(NCC(O)COCCC12CC3CC(CC(C3)C1)C2)c1ccccc1 (centres undefined)	i	i	i	i	4.7*	i	i	24%*
CCCN(C(=O)Cc1c(C(=O)O)n(C)c2ccccc12)c1cccc(C)c1	i	i	i	i	6.2*	12%*	68%*	12%*
CCOC(=O)c1cnc(SC)nc1Oc1cccc(NS(=O)(=O)c2ccccc2)c1	i	i	i	i	i	.	.	.
Oc1cccc(/C=N/N(Cc2ccccc2)c2ccccc2)c1	i	i	i	i	i	.	.	.
CCn1c2ccccc2c2cc(NC(=O)CSc3nnc(-c4ccccc4OC)n3N)ccc21	i	i	i	i	i	.	i	i
C(=N\N1CCOCC1)/c1cccs1	i	i	i	i	i	.	.	.
